Compound activity deposited in PubChem by The Scripps Research Institute Molecular Screening Center.
This is a sample that favours compounds with a hit; in the whole collection about 0.7% have one here.
proCasp3 act = activators of human procaspase-3; recombinant procaspase-3 D3A, Ac-DEVD-pNA absorbance 405 nm; 330,000 tested, 0.11% active; activation, % at 8.5 µM;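 active = activation above the mean of all tested compounds plus 3 SD, cut at about 21% in these data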;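 note: 0% = DMSO alone and 100% = DMSO wells spiked with extra 5 µM PC-3 D3A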
Target sequence (P42574 whole entry D9A/D28A/D175A): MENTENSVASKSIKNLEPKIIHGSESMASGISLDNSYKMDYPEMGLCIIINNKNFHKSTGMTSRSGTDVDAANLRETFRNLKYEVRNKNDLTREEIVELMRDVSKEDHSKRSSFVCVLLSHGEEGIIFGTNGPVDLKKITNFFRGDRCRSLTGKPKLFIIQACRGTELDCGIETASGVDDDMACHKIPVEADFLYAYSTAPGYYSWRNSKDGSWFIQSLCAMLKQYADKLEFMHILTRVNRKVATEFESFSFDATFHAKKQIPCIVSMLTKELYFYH
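Technique: 405 nm absorbance of p-nitroaniline, reads at 0 and 120 min; Test system: Procaspase-3 D3A mutant; Incubation: 1 h enzyme-compound preincubation, then 2 h substrate reaction, 25 °C; Repeats: singlicate, each compound tested once; Benchmarks: low control DMSO wells, high control DMSO plus 5 µM PC-3 D3A.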
GAA850 FXN act = increases GAA850 frataxin promoter reporter activity | HEK293 lucGAA850 FXN promoter luciferase reporter, 24 h; percent of 10 µM SAHA response | activation, % at 6 µM | 360,000 tested, 0.56% active | AID 540364;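 active = activation above the average of all compounds screened plus 3 SD, cutoff fixed separately per campaign, cut at about 7.5% in these data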;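 note: 0% = DMSO wells and 100% = 10 µM SAHA wells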
proCasp7 act = activates human procaspase-7, counter-screen for procaspase-3 activators | P55210 | recombinant procaspase-7, Ac-DEVD-pNA absorbance 405 nm; D23A/D198A/D206A triple mutant, cannot self-cleave; scale: DMSO 0, 5 µM enzyme 100 | activation, % at 8.5 µM | 330,000 tested, 0.093% active;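 active = percent activation above the screen-wide mean plus 3 SD, cut at about 25% in these data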
Target sequence (P55210 whole entry D23A/D198A/D206A): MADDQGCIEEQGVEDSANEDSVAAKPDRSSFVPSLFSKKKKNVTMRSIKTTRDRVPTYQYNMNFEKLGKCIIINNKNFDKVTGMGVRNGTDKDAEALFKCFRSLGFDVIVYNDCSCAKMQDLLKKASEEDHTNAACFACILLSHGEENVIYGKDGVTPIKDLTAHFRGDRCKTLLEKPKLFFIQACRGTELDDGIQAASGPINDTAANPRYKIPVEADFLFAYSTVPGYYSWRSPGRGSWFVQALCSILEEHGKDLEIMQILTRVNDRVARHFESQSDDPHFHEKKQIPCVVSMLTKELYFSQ
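Assay system: Uncleavable procaspase-7 mutant enzyme | Input: 2 µM procaspase-7 mutant as dispensed | Timing: 1 h compound preincubation, 2 h substrate cleavage, 25 °C | Repeats: One well per compound | Control set: DMSO wells as 0%, DMSO with 5 µM added PC-7 as 100% | Technique: Epi-absorbance of released pNA at 405 nm, two timepoints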
GAA30 FXN cntr = counter-screen for GAA850 frataxin promoter activators: GAA30 promoter activation; shares compounds with GAA850 FXN act; HEK293 lucGAA30 FXN promoter luciferase, 24 h; DMSO = 0%, 5 µM ipriflavone = 100%; activation, % at 6 µM; 1,900 tested, 66% active; AID 588350;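 active = mean activation above the mean of solvent-only control wells plus 3 SD, cut at about 22% in these data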;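 note: counterscreen of GAA850 promoter hits where activity marks nonselective or luminescence artifacts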
GAA850 confirm = confirmation of GAA850 frataxin (FXN) promoter activators; shares compounds with GAA850 FXN act; HEK293 lucGAA850 FXN promoter luciferase reporter, 24 h; 100% = activation by SAHA; activation, % at 6 µM; 1,900 tested, 86% active; AID 588351;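 active = mean activation above a set limit taken from the primary screen, cut at about 8% in these data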;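 note: 0% = DMSO wells and 100% = 10 µM SAHA wells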
Starred values were filed as active, the others as inactive; x = no result shown.

SMILES	proCasp3 act	GAA850 FXN act	proCasp7 act	GAA30 FXN cntr	GAA850 confirm
Cc1ccc(CCN2C(=O)CCC2(C)C(=O)NC2CCCC2)cc1 (stereo unspecified)	4	15*	1	19	5
C=CCn1c(-c2cccs2)nc2nc3ccccc3nc21	-3	8.1*	2	80*	24*
O=C(NCc1ccncc1)C12CC3CC(CC(C3)C1)C2	6	4	3	x	x
CCNC(=O)COC(=O)c1cc(-c2ccc(OC)cc2)nc2ccccc12	17	3	7	x	x
COc1ccc(NC2CCCN(C(=O)CSc3ccccn3)C2)cc1OC (stereo unspecified)	-15	2	-18	x	x
Cc1cc(C(C)(C)C)ccc1OC(=O)C1=CC=CN2CCS(=O)(=O)N=C12	x	0	x	x	x
COc1ccc(CN(CC(=O)NCCc2ccccc2)C(=O)CCC(=O)Nc2ccccn2)cc1	7	0	12	x	x
CC(=O)c1cn(CC(=O)Nc2ccccc2F)c2ccccc12	6	1	-9	x	x
CCCCOC(=O)Nc1ccc2c(C)cc(=O)oc2c1	-3	7.7*	7	120*	39*
CCOc1ccccc1N(C(=O)c1snc(C(N)=O)c1N)C(C(=O)NCc1ccccc1)c1ccc(O)cc1 (stereo unspecified)	x	-3	x	x	x
COc1cc(/C=N/Nc2ncnc3sc4c(c23)CCC4)ccc1O	x	20*	x	67*	20*
Cc1ccc(-c2csc(-c3c[nH]c4ccccc34)n2)c(C)c1	2	0	9	x	x
O=C1c2ccccc2-c2onc3ccc(Oc4ccccc4)c1c23	-4	32*	6	51*	40*
O=C(Nc1ccc2oc(-c3cccc4ccccc34)nc2c1)c1ncn[nH]1	7	8.8*	-1	104*	41*
Cc1ccc(N/C=C/C(=O)c2ccco2)c(O)c1	3	5	-11	x	x
CC1OC(c2ccccc2)OC2COC(c3ccccc3)OC12 (stereo unspecified)	x	0	x	x	x
COc1ccc(OCc2nnc(SCC(=O)Nc3ccccc3Cl)o2)cc1	2	-2	0	x	x
COC(=O)N(C)C[C@@H]1OCc2ccccc2-c2c(n(C)c3ccccc23)C(=O)N([C@H](C)CO)C[C@@H]1C	x	16*	x	33*	14*
COc1nc(N(C#N)CC(N)=O)nc(N2CCCC2)n1	-7	12*	3	16	18*
O=C(NCCCN1CCOCC1)c1ccc(Cl)cc1Cl	-7	2	6	x	x
Cc1cccc(Nc2nc(N)c(C#N)c(CC#N)c2C#N)c1	-5	8.2*	2	27*	17*
O=c1[nH]nc(CNc2ccc(OC(F)(F)F)cc2)c2ccccc12	8	9.0*	5	40*	20*
COc1cc2c(c(OCC(=O)NC(C)C)c1)C(=O)O[C@@H](C)CCCC(=O)CCCCC2	3	12*	-4	23*	9.8*
Brc1ccc2[nH]c3c(c2c1)CCC3	-7	0	0	x	x
Cc1ccccc1C(=O)NCC(=O)NNC(=O)c1cccc(Cl)c1	7	1	2	x	x
SMILES	proCasp3 act	GAA850 FXN act	proCasp7 act	GAA30 FXN cntr	GAA850 confirm
C=CCN=c1scc(C)n1/N=C/c1ccc(O)c(O)c1	-23	10*	-36	63*	28*
COc1ccc(-c2nc(CCl)cs2)cc1OC	-12	1	-3	x	x
C=CCn1c(-c2csc(-c3ccc(Cl)cc3)n2)n[nH]c1=S	-10	2	-4	x	x
Cc1ccc2nc(/C(C#N)=C\c3ccc([N+](=O)[O-])o3)[nH]c2c1	9	8.1*	-18	-52	-13
COc1cc(NC(=O)c2cc3ccccc3o2)c(OC)cc1Cl	0	4	0	x	x
O=C1CCN(Cc2ccc(O)cc2)CCN1[C@H](CO)c1ccccc1	-6	0	0	x	x
Cc1ccc(C(C(=O)NC(C)(C)C)N(Cc2ccccc2)C(=O)c2snc(C(N)=O)c2N)o1 (stereo unspecified)	0	-1	3	x	x
CCSc1nc2c(c(=O)[nH]c(=O)n2C)n1Cc1ccc(Cl)cc1	2	7.6*	-3	23*	18*
Cc1ccc(NC(=O)c2sc3ccccc3c2Cl)nc1	4	8.4*	-16	105*	16*
Cc1cc(C)c(C#N)c(SCc2nnc(-c3ccccc3[N+](=O)[O-])o2)n1	7	8.9*	-6	108*	41*
O=C(OCC#CCSc1nnc(-c2cccc3ccccc23)o1)c1cccc2[nH]ccc12	0	2	-2	x	x
CC(=O)Nc1ccc(C23CC4CC(CC(C4)C2)C3)cc1	-7	6	-3	x	x
C=C1CCN([C@@H](Cc2ccccc2)C(=O)NCCCc2ccccc2)S(=O)(=O)c2ccccc21	0	-2	-2	x	x
COc1ccc(CNC(=O)c2nc(S(=O)(=O)Cc3ccccc3)ncc2Cl)cc1	-10	6	-6	x	x
O=C(NCC1CCOCC1)C1CCC(=O)N(Cc2cccc(C(F)(F)F)c2)C1 (stereo unspecified)	-5	0	16	x	x
CC(C)c1c(C(=O)N/N=C/c2ccc3c(c2)OCO3)nnn1-c1nonc1N	6	1	1	x	x
CCOc1nc(Nc2ccccc2F)nc(OCC)n1	-1	6	0	x	x
CCOC(=O)CNc1c(-c2ccc(OC)cc2)nc2ccc(Cl)cn12	-5	8.0*	2	92*	25*
Cc1snc(SCC(=O)c2ccc([N+](=O)[O-])cc2)c1C#N	x	4	x	x	x
O=C(NC1CCCCC1)C(c1cccs1)N(C(=O)Cc1c[nH]c2ccccc12)c1ccc(F)cc1 (stereo unspecified)	-5	10*	-1	13	6
CC1C/C(=C/c2ccco2)C(=O)/C(=C/c2ccco2)C1 (stereo unspecified)	-3	x	-19	x	x
COc1ccccc1-c1cccc([C@@H]2C[C@H]3[C@H](CON3C)CN2S(=O)(=O)c2ccccc2C)c1	x	-4	x	x	x
c1ccc2[nH]c(SCc3ccc(-c4nnco4)cc3)nc2c1	2	7	0	x	x
CCn1c(=N)c(S(=O)(=O)c2ccccc2)cc2c(=O)n3ccccc3nc21	-26	3	-28	x	x
O=C1C2CCC(C2)C1CN1CCOCC1 (stereo unspecified)	x	-2	x	x	x
SMILES	proCasp3 act	GAA850 FXN act	proCasp7 act	GAA30 FXN cntr	GAA850 confirm
COc1ccc(-c2noc(-c3ccoc3C)n2)cc1	3	4	-5	x	x
CCOc1ccccc1-n1nnnc1SC(C)C(=O)OC (stereo unspecified)	-5	3	-3	x	x
Cc1ccnc(NC(=O)Cc2ccc(-c3ccccc3)cc2)c1	-11	7.9*	-4	101*	46*
Cc1ccc(NC(=O)CN(C)C(=O)c2cccc(S(=O)(=O)N3CCc4ccccc4C3)c2)cc1	x	1	x	x	x
O=C(NCCCN1CCOCC1)c1cc(-c2ccc(F)cc2)on1	2	9.9*	-2	48*	18*
COc1cccc(C(O)c2nc(-c3cc(F)cc(F)c3)cs2)c1 (stereo unspecified)	x	1	x	x	x
CCOC(=O)CNC(=O)CSc1nc(C)cc(C)c1C#N	2	-1	7	x	x
O=C(Nc1ccc(C(=O)N2CCCC2)cc1)C1CCC1	x	0	x	x	x
COc1ccc(-n2nc(C#N)c(Cl)cc2=O)cc1	x	33*	x	x	x
